# The list is not random: actives were taken first. Their share in the collection is about 6.4%.
# tolC growth inh: growth inhibitors of E. coli BW25113 tolC mutant; OD615; growth inhibition, % at 10 µM (by protocol); actives 2.2% (n = 65,000); AID 573;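 active = growth inhibition at or above a cutoff equal to the mean over every tested compound plus 3 SD, cut at about 60% in these data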;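 note: growth measured after 20 h incubation at 37 °C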
#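 Test system: tolC-deleted E. coli BW25113; medium: LB with kanamycin 50 µg/mL; compound: single-point testing at 10 µM; incubation: 20 h compound exposure of bacteria at 37 °C; signal: OD at 615 nm; evaluation: growth inhibition in percent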
# Lung fibro prol: blocks proliferation of human lung fibroblasts. LL 47 human lung fibroblast viability, ATP luminescence; hits give low values. viability, % at 10 µM. actives 1.1% (n = 85,000). AID 719;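 active = viability at or below 50% in the single dose screen; inactive = viability above 50%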;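 note: compound exposure lasted 72 h before the ATP readout; 100% = median luminescence of untreated cell-only wells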
#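 Benchmarks: Cell-only wells, no compound | Test system: LL 47 human lung fibroblasts, passage 12 or lower | Input: 1,150 cells/well | Measured by: CellTiter-Glo luminescence measuring cellular ATP | Medium: IMEM, 15% FBS supplement | Schedule: Overnight attachment after seeding, then 72 h compound exposure at 37 °C | Doses: Compound addition at 0.1% DMSO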
# E coli WT exp: growth inhibitors of E. coli BW25113 wild type; AID 710; growth inhibition, % at 100 µM; OD600 absorbance; actives 0.15% (n = 98,000);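 active = growth inhibition above about 50% at one test dose, limit read from the data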;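 note: growth measured after 20 h incubation at 37 °C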
# HUVEC prolif 384: human endothelial cell proliferation inhibition. viability, % at 10 µM (by protocol). actives 1.1% (n = 86,000). HUVEC proliferation, CellTiter-Glo luminescence, 72 h; hits give low values;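 active = viability at or below 30%; inactive = viability above 30%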;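 note: 100% = median luminescence of DMSO-only cell control wells on each plate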
# Jurkat tox 60K: cytotoxic compounds reducing Jurkat cell viability; Jurkat E6.1 viability, ATP luminescence, 48 h; inhibition, % at 4 µM; actives 1.2% (n = 56,000);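 active = inhibition above the mean inhibition of all tested compounds plus 3 SD, cut at about 28% in these data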
# H69AR inhibit: blocks growth of human H69AR lung tumor cells. actives 6% (n = 85,000). viability, % at 10 µM. H69AR lung tumor viability, ATP luminescence, 72 h; hits give low values;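 active = viability at or below 40%; inactive = viability above 40%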;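 note: multidrug resistant small cell line overexpressing MRP-1 efflux transporter; 100% = mean luminescence of untreated control wells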
# Starred values were filed as active, the others as inactive; / = no result shown.
SMILES,tolC growth inh,Lung fibro prol,E coli WT exp,HUVEC prolif 384,Jurkat tox 60K,H69AR inhibit
COc1ccc(Nc2ncnc3ccccc23)c(OC)c1,/,92,/,79,/,59
CCC1(C)Cc2c(sc3c2c(=O)n(C)c2nnc(SCCc4ccccc4)n32)CO1 (configuration not stated),-4,97,-10,111,-8,45
Clc1ccc(-c2nnc3sc(-c4ccc(Br)o4)nn23)c(Cl)c1,-7,/,-5,/,-5,/
Cc1ccc(NC(=O)c2cc(-c3ccc(C)o3)nc3ccccc23)cc1,/,90,-9,94,/,32*
CCCNC(=O)c1c(NC(=O)C2COc3ccccc3O2)sc2c1CCCC2 (configuration not stated),/,13*,/,40,/,29*
O=C(CN(c1ccc(F)cc1)S(=O)(=O)c1ccc2c(c1)OCCO2)N1CCOCC1,-3,99,3,92,-5,98
CCSc1nnc(NC(=O)c2cc(C)nc3ccccc23)s1,/,86,-3,83,/,69
O=C(NC(NC(=S)Nc1cccc(Cl)c1)C(Cl)(Cl)Cl)OCc1ccccc1 (configuration not stated),/,/,-11,/,/,/
O=C1CC(c2cccc(Cl)c2)CC(O)=C1C=NCCCO (configuration not stated),-13,93,1,105,6,107
CCN(CC)S(=O)(=O)c1ccc(C(=O)N2CCCCC2)cc1,/,101,0,92,/,100
CC1(C)CC(=O)C2=C(C1)N(c1ccccc1)C(N)=C(C#N)C2c1cccnc1 (configuration not stated),-8,86,-3,93,2,35*
CCCC1CCc2c(sc(N)c2C(N)=O)C1 (configuration not stated),/,95,9,82,/,96
Cc1ccc(N(C(C)C(=O)O)S(=O)(=O)c2c(C)n[nH]c2C)cc1 (configuration not stated),-22,110,-10,104,-16,96
Cc1ccc(-c2nn3c(C)nnc3s2)cc1NC(=O)c1ccc(-c2ccc(Cl)cc2Cl)o1,-10,6.5*,/,6.5*,6,104
Cc1cc(C)c(S(=O)(=O)n2cnc3ccccc32)c(C)c1,/,105,2,102,/,102
Cc1ccsc1C1NC(=O)c2ccccc2N1 (configuration not stated),-8,88,11,63,/,23*
C=CCSc1nccc(-c2nn(-c3ccc(C)cc3)ccc2=O)n1,/,64,-20,59,/,21*
CCn1c(N)c(C(=O)NCC2CCCO2)sc1=S (configuration not stated),-9,/,-2,/,0,/
Cc1n[nH]c(C)c1S(=O)(=O)N(CC(=O)N1CCc2ccccc21)c1ccc(C(C)C)cc1,18,63,2,44,-3,31*
COc1cc2c(O)c3c(c(-c4ccc5c(c4)OCO5)c2cc1OC)C(=O)OC3,13,11*,-15,2.6*,60*,3.6*
Clc1ccc2[nH]c3c(c2c1)CCc1cn[nH]c1-3,100*,94,78*,46,3,22*
CCCCn1c(=O)[nH]c(=O)c2c1nc(-c1ccc(-c3ccccc3Br)o1)n2CCOC,/,39*,-19,44,/,47
O=C(Nc1nc2ccccc2[nH]1)c1ccccc1F,-4,/,-2,/,52*,/
CC(C)CC(=O)CN1C(=O)C2(OCCO2)c2ccccc21,-16,99,2,90,5,80
O=C1/C(=C/c2cccnc2)Oc2cc(OS(=O)(=O)c3ccc(F)cc3)ccc21,/,95,1,94,/,35*
SMILES,tolC growth inh,Lung fibro prol,E coli WT exp,HUVEC prolif 384,Jurkat tox 60K,H69AR inhibit
CNC(=O)Nc1cccc(C(F)(F)F)c1,-7,94,9,98,-3,102
O=C(NCc1ccco1)C(c1ccccc1)N(Cc1ccccc1)C(=O)Cn1nnc2ccccc21 (configuration not stated),/,93,/,77,/,68
Cc1ccc(Cl)cc1NC(=O)CSC(N)=O,/,105,-6,84,/,7.6*
CC(C)(C)n1nnnc1C(c1cccnc1)N(Cc1ccccc1)Cc1cccs1 (configuration not stated),/,87,-23,78,/,6.6*
c1ccc(-c2cn3nc(-c4ccccc4)sc3n2)cc1,-13,80,/,69,-2,61
CC(=O)Nc1ccc(Oc2ccc(-c3noc(C)n3)cc2)cc1,/,103,8,95,/,106
Cc1nnc(SCC(=O)NCc2cccs2)n1-c1ccccc1,-4,128,1,110,-7,107
Cc1ccccc1C1CC(c2ccccc2OC(F)F)Nc2ncnn21 (configuration not stated),32,94,9,98,3,0.6*
O=C(NCc1ccco1)c1ccc(Cn2c(=O)c3ccccc3n(Cc3cccc(Cl)c3)c2=O)cc1,/,68,-12,62,/,31*
COc1ccc(C2C(=O)N(C3CCCCC3)CC(=O)N2C2CCCC2)cc1 (configuration not stated),4,93,7,101,/,50
Cc1cc([N+](=O)[O-])nn1Cc1ccccc1F,/,/,11,/,/,/
CN1CCN(c2c3c(c(C#N)c4nc5ccccc5n24)CCCC3)CC1,4,88,/,84,/,73
CCOc1cc(-c2c(C)c(CC)nc(N)c2C#N)ccc1O,9,96,7,92,1,36*
C/C(=N\NS(=O)(=O)c1ccc(C)cc1)c1ccc(C)s1,/,92,3,84,/,110
O=C(CC1c2ccccc2Oc2ccccc21)N1CCN(c2ccccn2)CC1,40,110,-7,97,1,38*
CCOC(=O)N1CCC(Nc2nc3ccccc3nc2NS(=O)(=O)c2ccc(Cl)cc2)CC1,80*,77,0,66,0,/
COc1ccc(S(=O)(=O)Nc2ccc(S(=O)(=O)N3CCCCC3)cc2)cc1,74*,/,1,96,9,90
COc1ccccc1NC(=O)C1=C(C)Nc2nnnn2C1c1cc(Br)ccc1OC (configuration not stated),10,83,-5,91,7,17*
CCCn1c(=S)[nH]c2cc(OC)c(OC)cc2c1=O,/,93,-4,90,/,35*
O=C(CCc1ccccc1)NNC(=S)NC(=O)c1ccccc1,/,/,63*,/,/,/
N#Cc1ccccc1OCC(=O)Nc1c(C(=O)C2CC2)oc2ccccc12,-9,84,-6,59,-7,7.6*
Cc1[nH]nc(N=CC2=C(O)CC(C)(C)CC2=O)c1-c1ccc(Cl)cc1,15,92,12,106,2,31*
COc1ccc(C(=O)c2no[n+]([O-])c2C(=O)c2ccc(OC)cc2)cc1,-4,/,4,/,-2,/
Cc1ccc(OCCn2c(=O)cnc3ccccc32)cc1,7,58,/,40,9,19*
CCCc1cc(N2CCN(c3ccccn3)CC2)n2nc(C)c(-c3ccccc3)c2n1,-27,100,-4,91,-2,75
